Source: ChEMBL document CHEMBL3217724, “Synthesis and evaluation of a series of benzothiophene acrylonitrile analogs as anticancer agents” (Medchemcomm, 2013)
The source made the active and inactive calls. No cut-off for these calls is given here.

Tests used:
[1] = Growth inhibition of human OVCAR8 cells; type: functional; conditions: OVCAR-8
Outline: (§1)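 NCI 60-human-cancer-cell-line panel, five-dose screen after a preliminary screen. GI50 is the molar concentration giving 50% growth inhibition.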

[2] = Growth inhibition of human OVCAR4 cells; type: functional; conditions: OVCAR-4; outline: as §1
[3] = Growth inhibition of human OVCAR3 cells; type: functional; conditions: OVCAR-3; outline: as §1
SK-MEL-5 = assay: Growth inhibition of human SK-MEL-5 cells; type: functional; outline: as §1
SK-MEL-2 = assay: Growth inhibition of human SK-MEL-2 cells; type: functional; outline: as §1
SK-MEL-28 = assay: Growth inhibition of human SK-MEL-28 cells; type: functional; outline: as §1
M14 = assay: Growth inhibition of human M14 cells; type: functional; outline: as §1
MDA-MB-435 = assay: Growth inhibition of human MDA-MB-435 cells; type: functional; outline: as §1
Malme-3M = assay: Growth inhibition of human MALME-3M cells; type: functional; outline: as §1
U-251 = assay: Growth inhibition of human U251 cells; type: functional
Outline: (§2)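 NCI 60-cell-line panel, five-dose screen; GI50 is the molar concentration giving 50% growth inhibition.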

[4] = Growth inhibition of human LOXIMVI cells; type: functional; conditions: LOX IMVI; outline: as §1
SNB-75 = assay: Growth inhibition of human SNB75 cells; type: functional; outline: as §2
SNB-19 = assay: Growth inhibition of human SNB19 cells; type: functional; outline: as §2
[5] = Growth inhibition of human SF539 cells; type: functional; conditions: SF-539; outline: as §1
[6] = Growth inhibition of human SF295 cells; type: functional; conditions: SF-295; outline: as §1
SW-620 = assay: Growth inhibition of human SW620 cells; type: functional; outline: as §2
SF-268 = assay: Growth inhibition of human SF268 cells; type: functional; outline: as §1
HT-29 = assay: Growth inhibition of human HT-29 cells; type: functional; outline: as §1
KM12 = assay: Growth inhibition of human KM12 cells; type: functional; outline: as §1
[7] = Growth inhibition of human HCT15 cells; type: functional; conditions: HCT-15; outline: as §1
[8] = Growth inhibition of human HCC2998 cells; type: functional; conditions: HCC 2998; outline: as §1
HCT-116 = assay: Growth inhibition of human HCT116 cells; type: functional; outline: as §1
COLO 205 = assay: Growth inhibition of human COLO205 cells; type: functional; outline: as §1
NCI-H460 = assay: Growth inhibition of human NCI-H460 cells; type: functional; outline: as §1
NCI-H522 = assay: Growth inhibition of human NCI-H522 cells; type: functional; outline: as §1
NCI-H322M = assay: Growth inhibition of human NCI-H322M cells; type: functional; outline: as §1
NCI-H226 = assay: Growth inhibition of human NCI-H226 cells; type: functional; outline: as §1
NCI-H23 = assay: Growth inhibition of human NCI-H23 cells; type: functional; outline: as §1
[9] = Growth inhibition of human HOP92 cells; type: functional; conditions: HOP-92; outline: as §1
[10] = Growth inhibition of human EKVX cells; type: functional; outline: as §1
HOP-62 = assay: Growth inhibition of human HOP62 cells; type: functional; outline: as §1
SR = assay: Growth inhibition of human SR cells; type: functional; outline: as §2
A549 = assay: Growth inhibition of human A549 cells; type: functional; outline: as §1
RPMI-8226 = assay: Growth inhibition of human RPMI8226 cells; type: functional; outline: as §1
K562 = assay: Growth inhibition of human K562 cells; type: functional; outline: as §1
[11] = Growth inhibition of human MOLT4 cells; type: functional; conditions: MOLT-4; outline: as §1
HL-60(TB) = assay: Growth inhibition of human HL-60(TB) cells; type: functional; outline: as §1
CCRF-CEM = assay: Growth inhibition of human CCRF-CEM cells; type: functional; outline: as §1
PC-3 [12] = assay: Induction of apoptosis in human PC3 cells assessed as formation of mitotic castastrophe at 10 to 100 nM after 72 hrs by Hoechst 33342 staining; type: functional, cell-based
Outline: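 PC3 prostate cancer cells were treated 72 h at 10 and 100 nM. Nuclei were stained with Hoechst 33342 and visualized by fluorescence imaging.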

[13] = molecular target: T1, Tubulin beta (Homo sapiens) (UniProt P68371+Q9H4B7+Q13509+P04350+Q3ZCM7+P07437+Q13885+Q9BVA1+Q9BUF5+A6NNZ2); assay: Inhibition of tubulin beta in human PC3 cells assessed as multiple spindle-poles formation at 100 nM after 24 hrs by DAPI-staining based immunofluorescence assay; type: cell-based; conditions: PC-3
Outline: (§3)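 PC3 cells were treated 24 h at 100 nM, with docetaxel 100 nM for comparison. Tubulin immunofluorescence with DAPI nuclear counterstain was used to score chromosome overduplication and multiple spindle poles.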

[14] = molecular target: T1, Tubulin beta (Homo sapiens); assay: Inhibition of tubulin beta in human PC3 cells assessed as chromosomal overduplication at 100 nM after 24 hrs by DAPI-staining based immunofluorescence assay; type: cell-based; conditions: PC-3; outline: as §3
PC-3 [15] = assay: Induction of beta tubulin de-stabilization in human PC3 cells at 1 to 100 nM after 24 hrs by DAPI-staining based immunofluorescence assay; type: cell-based
Outline: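 PC3 cells were treated 24 h at 1, 10 and 100 nM, then immunostained for beta-tubulin with DAPI nuclear counterstain. Docetaxel (stabilizer) and vinblastine (destabilizer) at 10 nM served as references.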

Tubulin (Homo sapiens) = Tubulin (Homo sapiens) (UniProt P68371+Q9H4B7+P0DPH7+P68366+Q13509+Q71U36+P04350+Q3ZCM7+P07437+P68363+Q9BQE3+Q6PEY2+Q13885+Q9BVA1+Q9BUF5); assay: Inhibition of tubulin polymerization (unknown origin) after 1 hr; type: protein-complex assay
Outline: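 Purified tubulin was allowed to polymerize for 1 h with increasing concentrations of compound. Docetaxel and vinblastine were the stabilizing and destabilizing references.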

LLC-PK1 [16] = assay: Resistance factor, ratio of GI50 for pig LLC-PK1 cells expressing MDR1 to GI50 for pig LLC-PK1 cells; set-up: species or system Sus scrofa
Outline: (§4)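 Porcine epithelial L-MDR1 (P-gp expressing) cells and their non-expressing parent line were exposed to compound for 72 h. Viability was read with AlamarBlue dye and GI50 derived. P-gp expression was verified by Western blot with β-actin as loading control. The resistance ratio compares GI50 in MDR1 versus parent cells.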

LLC-PK1 [17] = assay: Growth inhibition of pig LLC-PK1 cells expressing MDR1 by Alamar Blue assay; type: functional; conditions: Sus scrofa; outline: as §4
[18] = Growth inhibition of pig LLC-PK1 cells by Alamar Blue assay; type: cell-based, Sus scrofa
Outline: (§5)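 Cell viability was read with AlamarBlue dye in 96-well format and GI50 values derived, to assess P-gp effects. Cells were P-gp-expressing NCI/ADR-Res ovarian cancer cells and L-MDR1 porcine epithelial cells, each with its non-expressing parent line. P-gp expression was confirmed by Western blot with β-actin as loading control. Resistance is the GI50 in the P-gp line over the GI50 in the parent line.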

[19] = Growth inhibition of P-gp expressing human NCI-ADR-RES cells by Alamar Blue assay; type: functional
Outline: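 72-h cytotoxicity in 96-well plates with AlamarBlue viability dye, giving GI50. Line 1 uses docetaxel-resistant PC3 prostate cells (PC3-DR), and line 2 uses NCI/ADR-Res ovarian cells. P-gp expression in both was confirmed by Western blot, with β-actin as the loading control.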

[20] = Growth inhibition of human OVCAR8 cells by Alamar Blue assay; type: functional; conditions: OVCAR-8; outline: as §5
PC-3 [21] = assay: Growth inhibition of human PC3 cells after 72 hrs by Alamar Blue assay; type: functional; conditions: PC-3, 72 h
Outline: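 PC3 prostate cancer cells and docetaxel-resistant PC3-DR cells were exposed to drug for 72 hours in 96-well format. Viability was read with AlamarBlue dye and GI50 derived. Resistance is the GI50 in PC3-DR over the GI50 in parental PC3.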

T47D = assay: Growth inhibition of human T47D cells; type: functional; outline: as §2
[22] = Growth inhibition of human Hs578T cells; type: functional; conditions: Hs-578T; outline: as §1
[23] = Growth inhibition of human BT549 cells; type: functional; conditions: BT-549; outline: as §1
MDA-MB-231 = assay: Growth inhibition of human MDA-MB-231 cells; type: functional; outline: as §1
DU-145 = assay: Growth inhibition of human DU145 cells; type: functional; outline: as §1
MCF7 = assay: Growth inhibition of human MCF7 cells; type: functional; outline: as §1
[24] = Growth inhibition of human UO31 cells; type: functional; conditions: UO-31; outline: as §2
PC-3 [25] = assay: Growth inhibition of human PC3 cells; type: functional; outline: as §1
TK-10 = assay: Growth inhibition of human TK10 cells; type: functional; outline: as §2
[26] = Growth inhibition of human RXF393 cells; type: functional; conditions: RXF 393; outline: as §1
SN12C = assay: Growth inhibition of human SN12C cells; type: functional; outline: as §2
ACHN = assay: Growth inhibition of human ACHN cells; type: functional; outline: as §1
CAKI-1 = assay: Growth inhibition of human Caki1 cells; type: functional; outline: as §1
A498 = assay: Growth inhibition of human A498 cells; type: functional; outline: as §1
SK-OV-3 = assay: Growth inhibition of human SKOV3 cells; type: functional; outline: as §2
786-0 = assay: Growth inhibition of human 786-0 cells; type: functional; outline: as §1
[27] = Growth inhibition of human NCI-ADR-RES cells; type: functional; outline: as §1
[28] = Growth inhibition of human OVCAR5 cells; type: functional; conditions: OVCAR-5; outline: as §1
PC-3 [29] = assay: cells; conditions: Homo sapiens, PC-3, 72 h

Compound: COc1cc(/C(C#N)=C/c2cc3ccccc3s2)cc(OC)c1OC
- GI50 [1]: 23.5 nM
- GI50 [2]: > 100 nM
- GI50 [3]: 23 nM
- GI50 (SK-MEL-5): 34.4 nM
- GI50 (SK-MEL-2): 41.6 nM
- GI50 (SK-MEL-28): > 100 nM
- GI50 (M14): 37.9 nM
- GI50 (MDA-MB-435): 23.5 nM
- GI50 (Malme-3M): 23.3 nM
- GI50 (U-251): 50 nM
- GI50 [4]: 48.7 nM
- GI50 (SNB-75): 41.5 nM
- GI50 (SNB-19): 44 nM
- GI50 [5]: 24.8 nM
- GI50 [6]: 33.7 nM
- GI50 (SW-620): 40.8 nM
- GI50 (SF-268): 46.7 nM
- GI50 (HT-29): 31.9 nM
- GI50 (KM12): 22.2 nM
- GI50 [7]: 46.1 nM
- GI50 [8]: 16.3 nM
- GI50 (HCT-116): 49.4 nM
- GI50 (COLO 205): 46.9 nM
- GI50 (NCI-H460): 35.9 nM
- GI50 (NCI-H522): 29.7 nM
- GI50 (NCI-H322M): 51.7 nM
- GI50 (NCI-H226): > 100 nM
- GI50 (NCI-H23): 52.3 nM
- GI50 [9]: 17.9 nM
- GI50 [10]: 52.1 nM
- GI50 (HOP-62): 98.9 nM
- GI50 (SR): 46.6 nM
- GI50 (A549): 41.2 nM
- GI50 (RPMI-8226): 28.6 nM
- GI50 (K562): 30.4 nM
- GI50 [11]: 39.7 nM
- GI50 (HL-60(TB)): 24.4 nM
- GI50 (CCRF-CEM): 25.1 nM
- Activity (PC-3 [12]): Active
- inhibition [13]: Active
- inhibition [14]: Active
- Activity (PC-3 [15]): Active
- inhibition (Tubulin (Homo sapiens)): Dose-dependent effect
- RatioGI50 (LLC-PK1 [16]): 1.2
- GI50 (LLC-PK1 [17]): 11.7 nM
- GI50 [18]: 9.7 nM
- GI50 [19]: 3.2 nM
- GI50 [20]: 5.2 nM
- GI50 (PC-3 [21]): 8.6 nM
- GI50 (T47D): > 100 nM
- GI50 [22]: 42.7 nM
- GI50 [23]: 36.6 nM
- GI50 (MDA-MB-231): 33 nM
- GI50 (DU-145): 21.1 nM
- GI50 (MCF7): 40.2 nM
- GI50 [24]: 52.4 nM
- GI50 (PC-3 [25]): 45 nM
- GI50 (TK-10): 36.3 nM
- GI50 [26]: 24.9 nM
- GI50 (SN12C): 68.4 nM
- GI50 (ACHN): 73.2 nM
- GI50 (CAKI-1): 51.4 nM
- GI50 (A498): 28.8 nM
- GI50 (SK-OV-3): 47.2 nM
- GI50 (786-0): 12.2 nM
- GI50 [27]: 27.5 nM
- GI50 [28]: 61.5 nM
- GI50 (PC-3 [29]): 7.6 nM
